Assays:
[1] = tested on: A549 NSCLC cells; assay: Cell viability of A549 NSCLC cells with GSK3 inhibitors; assay type: cell-based
Method in brief: (§1)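 Viability read by ATP-based luminescence (CellTiter-Glo) after exposure of lung cancer cell lines to the test compound. For the GSK3 comparison in A549 cells, the known pan-GSK3 inhibitors BIO and LiCl were run alongside. Enantiomers were compared in A549 and H1648 cells.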

[2] = tested on: A549 cells; assay: Apoptosis by PARP-1 cleavage in A549 cells; assay type: cell-based
Method in brief: (§2)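 A549 cells were treated with the test compound or the reference pan-GSK3 inhibitor BIO (concentrations in μM), then lysates were immunoblotted for PARP-1 cleavage and total c-MET. In parallel, GSK3α and GSK3β were knocked down by siRNA, each alone, both combined, or with one siRNA targeting both, against a non-targeting control. These cells were blotted 72 hours post-transfection.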

[3] = tested on: c-MET; assay: Total c-MET levels in A549 cells; assay type: cell-based
Method in brief: as §2

[4] = tested on: panel of 24 KRAS-mutant and wild-type lung cancer cell lines; assay: Cell viability screen across a panel of 24 lung cancer cell lines; assay type: cell-based; settings: 0.5 and 2.5 μM
Method in brief: as §1

[5] = tested on: A549, H23 and H1648 NSCLC cell lines; assay: Dose-response inhibition of cellular viability in NSCLC cell lines; assay type: cell-based; settings: for activity in inhibition of cellular viability (dose-response): A549, H23, H1648 NSCLC cell lines
Method in brief: as §1

[6] = molecular target: T1, c-MET (Homo sapiens, UniProt P08581); assay: c-MET autophosphorylation in A549 cells; assay type: cell-based; settings: 30 minute treatment, 250 nM for crizotinib, PHA-665752, PF-04217903
T1 sequence (P08581 25-1390): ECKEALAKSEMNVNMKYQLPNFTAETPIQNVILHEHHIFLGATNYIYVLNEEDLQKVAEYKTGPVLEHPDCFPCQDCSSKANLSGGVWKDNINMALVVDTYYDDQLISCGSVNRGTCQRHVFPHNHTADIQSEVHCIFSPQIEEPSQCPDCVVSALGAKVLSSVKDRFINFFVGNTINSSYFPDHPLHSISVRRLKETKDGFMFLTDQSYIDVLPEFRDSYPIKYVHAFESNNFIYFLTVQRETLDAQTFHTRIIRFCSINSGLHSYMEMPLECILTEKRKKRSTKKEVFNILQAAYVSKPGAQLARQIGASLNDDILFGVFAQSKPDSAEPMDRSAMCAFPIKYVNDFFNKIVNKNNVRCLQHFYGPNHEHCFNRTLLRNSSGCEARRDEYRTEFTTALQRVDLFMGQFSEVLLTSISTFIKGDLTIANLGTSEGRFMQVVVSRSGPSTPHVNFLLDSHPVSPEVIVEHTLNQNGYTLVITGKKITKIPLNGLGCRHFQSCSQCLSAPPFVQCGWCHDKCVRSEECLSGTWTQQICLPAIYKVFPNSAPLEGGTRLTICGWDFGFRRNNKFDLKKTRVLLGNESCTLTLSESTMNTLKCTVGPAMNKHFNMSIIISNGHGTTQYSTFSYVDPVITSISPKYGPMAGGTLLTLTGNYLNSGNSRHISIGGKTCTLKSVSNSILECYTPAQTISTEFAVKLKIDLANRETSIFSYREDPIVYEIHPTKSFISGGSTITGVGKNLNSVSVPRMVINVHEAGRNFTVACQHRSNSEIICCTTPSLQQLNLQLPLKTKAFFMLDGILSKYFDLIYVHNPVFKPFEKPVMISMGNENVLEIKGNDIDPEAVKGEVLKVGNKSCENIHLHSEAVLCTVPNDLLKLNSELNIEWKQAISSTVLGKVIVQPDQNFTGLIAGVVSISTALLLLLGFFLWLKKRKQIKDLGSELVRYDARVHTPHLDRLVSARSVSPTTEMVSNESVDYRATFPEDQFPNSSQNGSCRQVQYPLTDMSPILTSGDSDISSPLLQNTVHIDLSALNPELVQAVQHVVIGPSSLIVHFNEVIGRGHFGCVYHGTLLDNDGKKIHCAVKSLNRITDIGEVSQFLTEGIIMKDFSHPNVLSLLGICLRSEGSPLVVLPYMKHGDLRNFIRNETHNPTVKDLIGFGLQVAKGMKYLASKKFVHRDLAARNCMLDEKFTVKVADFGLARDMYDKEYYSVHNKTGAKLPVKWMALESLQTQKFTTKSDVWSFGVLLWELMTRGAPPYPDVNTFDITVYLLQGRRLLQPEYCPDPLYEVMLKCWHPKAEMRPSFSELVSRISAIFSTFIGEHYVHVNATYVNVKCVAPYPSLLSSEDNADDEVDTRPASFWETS

[7] = molecular target: GSK3α (Homo sapiens, UniProt P49840); assay: In vitro kinase inhibition assay GSK3α; assay type: biochemical; settings: Millipore and Reaction Biology platforms
GSK3α, sequence (P49840 whole entry): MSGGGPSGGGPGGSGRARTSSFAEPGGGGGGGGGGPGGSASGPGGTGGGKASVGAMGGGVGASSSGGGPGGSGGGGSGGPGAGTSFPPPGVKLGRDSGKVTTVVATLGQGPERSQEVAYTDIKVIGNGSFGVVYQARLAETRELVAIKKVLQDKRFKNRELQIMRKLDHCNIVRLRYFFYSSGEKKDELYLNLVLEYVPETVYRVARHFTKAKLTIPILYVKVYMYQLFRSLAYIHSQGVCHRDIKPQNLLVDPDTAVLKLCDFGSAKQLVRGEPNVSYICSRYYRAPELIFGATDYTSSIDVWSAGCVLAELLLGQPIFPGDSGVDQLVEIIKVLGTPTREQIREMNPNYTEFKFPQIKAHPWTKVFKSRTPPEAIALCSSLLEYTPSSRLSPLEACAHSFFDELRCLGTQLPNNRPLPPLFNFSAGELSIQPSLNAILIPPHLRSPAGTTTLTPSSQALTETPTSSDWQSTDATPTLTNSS

[8] = molecular target: GSK3β (Homo sapiens, UniProt P49841); assay: In vitro kinase inhibition assay GSK3β; assay type: biochemical; settings: Millipore and Reaction Biology platforms
GSK3β, sequence (P49841 whole entry): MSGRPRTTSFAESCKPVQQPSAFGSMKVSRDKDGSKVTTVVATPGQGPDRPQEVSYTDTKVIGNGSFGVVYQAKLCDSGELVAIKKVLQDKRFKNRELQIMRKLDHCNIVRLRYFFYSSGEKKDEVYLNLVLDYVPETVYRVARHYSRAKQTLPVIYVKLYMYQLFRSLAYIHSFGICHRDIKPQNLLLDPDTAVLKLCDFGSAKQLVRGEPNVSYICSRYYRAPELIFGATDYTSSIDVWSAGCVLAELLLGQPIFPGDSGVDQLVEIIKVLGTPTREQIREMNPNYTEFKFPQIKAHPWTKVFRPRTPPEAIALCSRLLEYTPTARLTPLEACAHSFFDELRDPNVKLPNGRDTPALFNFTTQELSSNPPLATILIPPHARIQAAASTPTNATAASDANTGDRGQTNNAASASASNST

[9] = molecular target: T1, c-MET; settings: reported ref 8, 17; cited from earlier work
[10] = molecular target: T1, c-MET; assay: In vitro kinase inhibition c-MET; assay type: biochemical
[11] = tested on: β-catenin; assay: Total β-catenin levels in A549 cells; assay type: cell-based; settings: A549 cells after treatment
[12] = tested on: MV-4–11 MLL-rearranged leukemia cells; assay: Viability of MV-4–11 MLL-rearranged leukemia cells; assay type: cell-based; settings: MV-4–11 cells
[13] = tested on: RS4;11 MLL-rearranged leukemia cells; assay: Viability of RS4; assay type: cell-based; settings: RS4;11 cells
[14] = tested on: MV-4–11 and RS4;11 MLL-rearranged leukemia cells; assay: β-catenin stabilisation and cell cycle in MLL-rearranged leukemia cells; assay type: cell-based
[15] = tested on: A549 cells; assay: Cell cycle analysis in A549 cells; assay type: cell-based

Question: For O=C1Nc2cc(Br)ccc2/C1=C1/Nc2ccccc2/C1=N\O [BIO], which “antiproliferative activity in A549 cells” value [1] is on record?
Answer: showed antiproliferative activity

Question: And the “apoptosis indicated by PARP-1 cleavage” value [2]?
Answer: able to induce apoptosis in A549 cells, albeit slightly delayed

Question: What about the “c-MET levels upon treatment” value [3] of the same compound?
Answer: decreased c-MET levels

Question: What does the source list for [Cl-].[Li+] [LiCl]?
Answer: antiproliferative activity in A549 cells [1]: showed antiproliferative activity; potency range of antiproliferative activity [1]: low millimolar activity

Question: What does the source list for OCCn1cc(-c2cnc3nnn(Cc4ccc5ncccc5c4)c3n2)cn1 [PF-04217903]?
Answer: effect on cellular viability across lung cancer cell line panel [4]: no significant effects; activity in inhibition of cellular viability (dose-response) [5]: no measurable

Question: For Cc1[nH]c(/C=C2\C(=O)Nc3ccc(S(=O)(=O)Cc4c(Cl)cccc4Cl)cc32)c(C)c1C(=O)N1CCC[C@@H]1CN1CCCC1 [PHA-665752], which “inhibition of c-MET autophosphorylation” value [6] is on record?
Answer: effectively inhibited

Question: Which “effect on cellular viability across lung cancer cell line panel” value [4] does the source give for COc1cc2nccc(Oc3ccc(NC(=O)C4(C(=O)Nc5ccc(F)cc5)CC4)cc3)c2cc1OC [cabozantinib] here?
Answer: no significant effects

Question: Which “activity in (−)-tivantinib-sensitive cell lines (cellular viability)” value ([5]; A549 and H1648 cells, compared with (−)-tivantinib) does the source give for O=C1NC(=O)[C@H](c2cn3c4c(cccc24)CCC3)[C@H]1c1c[nH]c2ccccc12 [compound 7, (+)-3S,4S-tivantinib] here?
Answer: substantially weaker activity

Question: What about the “IC50 for inhibition of GSK3α in vitro kinase activity” value [7] of the same compound?
Answer: significantly weaker inhibitor

Question: What about the “IC50 for inhibition of GSK3β in vitro kinase activity” value [8] of the same compound?
Answer: significantly weaker inhibitor

Question: What about the “activity against c-MET” value [9] of the same compound?
Answer: inactive

Question: What does the source list for C[C@@H](Oc1cc(-c2cnn(C3CCNCC3)c2)cnc1N)c1c(Cl)ccc(F)c1Cl [crizotinib]?
Answer: effect on cellular viability across lung cancer cell line panel [4]: no significant effects; activity in inhibition of cellular viability (dose-response) [5]: only weak activity

Question: Which results are given for O=C1NC(=O)[C@@H](c2cn3c4c(cccc24)CCC3)[C@@H]1c1c[nH]c2ccccc12 [tivantinib]?
Answer: effect on cellular viability across lung cancer cell line panel [4]: inhibited the viability of the majority of these; IC50 ([5]; read-out: IC50 for inhibition of cellular viability): ~500 nM; inhibition of c-MET autophosphorylation [6]: essentially no effect; IC50 for inhibition of GSK3α in vitro kinase activity [7]: upper nanomolar range; IC50 for inhibition of GSK3β in vitro kinase activity [8]: upper nanomolar range; inhibition of c-MET (in vitro kinase) [10]: only weakly inhibited; total β-catenin levels [11]: increase in total β-catenin levels; inhibition of viability [12]: potently inhibited viability; inhibition of viability [13]: potently inhibited viability; cell cycle effect [14]: induced G1 cell cycle arrest; β-catenin stabilisation [14]: stabilized β-catenin; apoptosis indicated by PARP-1 cleavage [2]: induce apoptosis; c-MET levels upon treatment [3]: decreased c-MET levels; cell cycle effect [15]: G2/M cell cycle arrest

Reference: article PMC3944088 (ACS chemical biology, 2013)
